Assay outcomes as filed in PubChem.
Most compounds without a hit are left out; they make up all but 3% or so of the library.
Yeast superoxide – lowers age-related superoxide in aged yeast cells; 330,000 tested, 0.18% active; S. cerevisiae aged cells, superoxide DHE fluorescence; stronger effect = lower value; AID 2690; superoxide response (% of plate mean), % at 10 µM;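 active = superoxide response under a set limit, about three screen SD below normal, cut at about 65% in these data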;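 also: yeast aged for seven days with compound at 30 °C before DHE staining; 100% = average MFI of all compound-treated wells on the plate with controls excluded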
HIF act – HIF pathway transcriptional activation; U2OS HRE-luciferase reporter, luminescence; normalized: DMSO 0%, desferrioxamine 100%; activation, % at 7.5 µM (by protocol); 300,000 tested, 0.32% active;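 active = mean activation of at least 10% of the iron chelator positive control signal, with at least half of replicates also reaching 10%; inconclusive = mean and replicate majority disagree about reaching 10%; inactive = mean and most replicates under 10%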
V-ATPase pHluor – alters yeast V-ATPase proton transport. S. cerevisiae, pHLuorin cytosolic pH fluorescence. response, % at 10 µM. 350,000 tested, 0.37% active. AID 504577; in the data active = response mostly above about 7.3%, no sharp cut-off; inactive = mostly below about 5.4%; also: actives read high
NRP1-CendR mod – alters CendR peptide binding to human NRP-1; O14786; FAM-RPARPAR peptide binding to NRP-1, fluorescence polarization; inhibition, % at 25 µM; 360,000 tested, 0.85% active; AID 602438;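 active = inhibition or corrected inhibition above about 18%, plus a signal ratio from 0.5 to 1.5, limit read from the data, passing the limit was not always enough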
Target sequence (O14786 whole entry, looked up): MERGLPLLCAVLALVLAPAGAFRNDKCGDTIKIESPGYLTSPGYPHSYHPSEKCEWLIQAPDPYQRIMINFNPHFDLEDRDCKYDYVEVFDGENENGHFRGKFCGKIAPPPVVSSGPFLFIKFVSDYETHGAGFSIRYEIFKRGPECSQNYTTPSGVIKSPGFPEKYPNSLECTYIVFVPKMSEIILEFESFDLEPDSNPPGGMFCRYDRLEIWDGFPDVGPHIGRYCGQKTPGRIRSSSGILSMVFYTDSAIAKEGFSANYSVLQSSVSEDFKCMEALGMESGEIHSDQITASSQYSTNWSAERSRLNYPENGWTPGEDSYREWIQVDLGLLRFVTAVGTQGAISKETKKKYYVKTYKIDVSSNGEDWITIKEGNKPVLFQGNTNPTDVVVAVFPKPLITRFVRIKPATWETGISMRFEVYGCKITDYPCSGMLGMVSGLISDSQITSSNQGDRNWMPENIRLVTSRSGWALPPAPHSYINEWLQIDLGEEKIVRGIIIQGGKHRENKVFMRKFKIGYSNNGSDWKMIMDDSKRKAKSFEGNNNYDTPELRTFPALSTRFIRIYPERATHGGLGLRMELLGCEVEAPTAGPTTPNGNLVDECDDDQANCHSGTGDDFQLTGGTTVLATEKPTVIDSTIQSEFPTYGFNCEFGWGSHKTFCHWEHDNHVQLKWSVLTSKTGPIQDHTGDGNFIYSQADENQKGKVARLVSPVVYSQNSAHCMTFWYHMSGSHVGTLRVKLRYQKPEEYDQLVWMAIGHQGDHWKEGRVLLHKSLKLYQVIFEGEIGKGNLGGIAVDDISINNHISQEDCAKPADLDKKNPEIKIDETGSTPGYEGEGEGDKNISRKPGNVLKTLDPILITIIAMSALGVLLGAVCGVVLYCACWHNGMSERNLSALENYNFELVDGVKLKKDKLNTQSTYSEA
AI-2 QS mod – modulators of Vibrio harveyi AI-2 quorum sensing system. Vibrio harveyi JMH597 AI-2 luminescence/OD600 ratio, 9 h; stronger effect = lower value; strain lacks LuxN and CqsS sensors; 0 = neutral-control median. activity change, % at 7.5 µM. 300,000 tested, 0.4% active. AID 2094; in the data active = activity change below about -75%, passing the limit was not always enough; inconclusive = no clear call, values can overlap the other calls;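 also: luminescence divided by OD600 gain over 9 h not by final OD600 alone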
T cruzi inh – blocks replication of Trypanosoma cruzi; 300,000 tested, 1.4% active; T. cruzi beta-gal in NIH3T3, luminescence, 90 h; inhibition, % (test concentration not listed);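 active = mean inhibition across valid replicates above about 55%, limit read from the data; inconclusive = mean below that limit but half or more replicates reach it; inactive = mean below it, under half of replicates reach it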;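 also: signal also drops with host cell toxicity which is not excluded here; 0% = plate median of DMSO wells and 100% = zero luminescence signal; higher percent means less beta-gal luminescence so fewer parasites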
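compound dosing = single 50 nL compound addition per well in DMSO | material = NIH/3T3 host cells with β-galactosidase reporter T. cruzi | input = 5,000 host fibroblasts per well | timing = ≥90 h infection period, 3 h prior cell attachment | read-out basis = percent inhibition of parasite-derived β-gal signal | detection = GalScreen β-gal luminescence, detergent lysis, 60 min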
CR mimetic CP – confirmation of caloric restriction mimetics inhibiting yeast age-related superoxide. superoxide response (% of plate), % at 10 µM. 850 tested, 1% active. S. cerevisiae aging, superoxide DHE fluorescence; stronger effect = lower value. shares compounds with Yeast superoxide;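 active = superoxide signal below 65% of the plate average of sample wells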;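 also: cells aged with compound for 7 days at 30 degrees C before staining; 100% equals mean DHE fluorescence of all compound wells on the plate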
DHE fluor count – DHE fluorescence interference, counter-screen artifact; shares compounds with Yeast superoxide; S. cerevisiae BY4741, flow cytometry; stronger effect = lower value; fluorescence response, % at 10 µM; 850 tested, under 10 active; AID 435000;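 active = fluorescence response below 15%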;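 also: percent of the mean fluorescence averaged over all compound wells on the plate; lower means stronger quenching of DHE signal or ROS scavenging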
An asterisk follows results filed as active; ? = inconclusive; . = not tested or not shown.

SMILES	Yeast superoxide	HIF act	V-ATPase pHluor	NRP1-CendR mod	AI-2 QS mod	T cruzi inh	CR mimetic CP	DHE fluor count
COC(=O)c1ccc(Nc2nnc(-c3ccc(C)c(S(=O)(=O)NCC4CCCO4)c3)c3ccccc23)cc1 (centres undefined)	95	1	-1	4	24	41	87	92
CSc1nc(Cl)c(Cc2ccc(OC(C)C)cc2)c(N2CCOCC2)n1	100	0	1	18	5	22	.	.
O=C(NCc1ccc(C(F)(F)F)cc1)C12CN(Cc3ccccc3)CC1C(c1cccc([N+](=O)[O-])c1)=NO2 (centres undefined)	102	0	3	17	34	39	.	.
CCCNC(=O)[C@@H]1CCCN1C(=O)C1CCN(S(=O)(=O)c2ccc(C)cc2)CC1	64*	-1	5	3	35	-1	116	109
COc1ccc(CN2C(=O)C(CC(=O)NCCN3CCOCC3)CC(C(=O)N3CCCCCC3)=C2C)cc1 (centres undefined)	.	.	.	-8	.	.	.	.
COc1ccc(C)cc1S(=O)(=O)Nc1ccc(F)cc1	111	-1	-1	6	9	-4	115	96
O=C(N/N=C/c1cccc(O)c1)c1ccc2c(c1)OCCO2	100	-1	-3	7	32	-7	.	.
O=C(NCc1ccccc1)C1=C[C@@H](C2CC2)C[C@@H](OCc2ccc(CO)cc2)O1	97	0	-5	21	19	11	.	.
CCN(c1ccc(OC)cc1)S(=O)(=O)c1cc(-c2cc(C)no2)ccc1OC	63*	.	1	17	7	8	103	91
CCCCCc1cc(=O)oc2c(C(CCN3CCCC3)c3ccc(N(C)C)cc3)c(OC)cc(OC)c12 (centres undefined)	106	-2	0	2	3	53	.	.
Cc1ccc(S(=O)(=O)/N=C(\N)Nc2nc(C)c3ccccc3n2)cc1	81	0	-2	-13	10	19	.	.
O=[N+]([O-])c1cc(Cl)ccc1NCCc1ccccn1	116	1	-1	6	19	0	.	.
Cc1cccc(N2CC(C(=O)Nc3nc4ccc(S(C)(=O)=O)cc4s3)CC2=O)c1C (centres undefined)	113	0	0	7	31	1	.	.
Cc1ccc(C)c(S(=O)(=O)Nc2ccc(O)cc2)c1	92	-1	-1	3	15	-6	108	111
CCSc1ncc(Cl)c(C(=O)Nc2ccccc2C)n1	62*	-37	5	-6	5	9	118	123
c1coc(CNc2nc(N3CCCCC3)nc3ccccc23)c1	89	-1	5	-4	37	49	.	.
OCCNCC(O)Cn1c2ccccc2c2ccccc21 (centres undefined)	117	-1	-1	-6	19	-12	91	89
CCOC(=O)c1c(C)nc2ccc(Cl)cc2c1-c1ccccc1	62*	0	3	-14	16	11	95	102
CSc1ccc(/C=C/C(=O)OCC(=O)NCC2CCCO2)cc1 (centres undefined)	110	.	-2	6	.	.	.	.
COc1cc(OC)cc(-c2nnc(SCC(=O)N(C(C)C)C(C)C)o2)c1	85	0	-3	3	23	21	102	92
O=C(NC1CCCCC1)c1ccc([N+](=O)[O-])o1	114	-7	-1	0	.	39	.	.
O=C(NCc1ccc(Cl)cc1)C1CCN(c2cnccn2)CC1	101	0	-1	-4	-48	23	.	.
COc1ccc(C(=O)Nc2ccc3c(c2)nc(CCNC(C)=O)n3C)cc1	90	2	6	1	15	-9	.	.
O=C(CN1CCN(c2ccccn2)CC1)Nc1ccc(OC(F)(F)F)cc1	109	-1	2	-1	6	0	94	111
Cc1ccc(N2CCN(C(=O)c3ccccc3F)CC2)c(C)c1	92	0	-1	-2	-2	23	99	103
SMILES	Yeast superoxide	HIF act	V-ATPase pHluor	NRP1-CendR mod	AI-2 QS mod	T cruzi inh	CR mimetic CP	DHE fluor count
COc1ccc(OCCNC(=O)c2ccccc2Cl)cc1	64*	-36	2	0	31	-14	96	93
C/C(CCC12CC3CC(CC(C3)C1)C2)=N\NC(N)=S	64*	0	0	4	29	35	114	104
Cc1ccc(-n2nc3ccc(NC(=O)/C=C/c4ccco4)cc3n2)cc1	54*	1	2	-27	19	-43	102	95
CN(C)/C=N/c1c(C#N)cnn1C	97	0	1	-9	-12	-5	.	.
O=C1CCCc2c1cc(C(=O)Nc1ccc(Cl)cn1)c(=O)n2-c1ccccc1	96	-1	-3	-8	3	-12	.	.
COc1ccc(N/N=C(\C#N)C(N)=O)cc1	48*	0	6	5	17	13	99	103
CC1(C)CC(=O)c2c(-c3cccs3)n[nH]c2C1	64*	-1	2	-6	11	-1	105	95
COc1ccc(/C=N/NC(=O)c2cccnc2)cc1	54*	-10	4	-7	31	-9	95	99
Cc1ccc(C(=O)NC(C)c2ccccc2)cc1S(=O)(=O)N1CCOCC1 (centres undefined)	98	-1	1	-16	12	-2	.	.
CSc1ncc(Cl)c(C(=O)Nc2ccccc2C)n1	103	-5	1	3	20	-11	101	107
CC(=O)Nc1ccc(NC(=O)COC(=O)c2cc(S(=O)(=O)N3CCCC3)ccc2O)cc1	62*	.	0	6	.	.	104	101
CC1CN(C(C)C(=O)NC(c2ccccc2)c2ccccc2)CC(C)O1 (centres undefined)	105	0	-1	10	-2	-8	.	.
COc1ccc(-c2cc(C(F)F)n3ncc(C(=O)Nc4c(C)n(C)n(-c5ccccc5)c4=O)c3n2)cc1	107	-1	7	-3	4	-5	.	.
O=C(Nc1nc2ccc(Br)cc2s1)c1ccco1	112	2	-1	-17	-8	-9	.	.
CCCOC(=O)CSc1nnc(-c2ccc(Cl)cc2Cl)o1	99	-1	0	7	16	0	101	88
CN(c1ccccc1)S(=O)(=O)c1ccc(NC(=O)c2nc(S(C)(=O)=O)ncc2Cl)cc1	62*	0	5	3	5	-6	101	95
COc1ccc([N+](=O)[O-])cc1N(CC(O)CN(C)C)S(=O)(=O)c1ccccc1 (centres undefined)	54*	-1	3	4	0	-3	105	111
Cc1cccc(NS(=O)(=O)c2cc(C(=O)N3CCN(C)CC3)ccc2C)c1	64*	0	-2	-17	24	-2	110	104
O=S(=O)(Nc1ccc(OC(F)F)cc1)c1ccc(-c2ccon2)s1	102	1	-4	1	35	4	.	.
